Experimental data taken from ChEMBL document CHEMBL1781958, “Discovery of pyridone-containing imidazolines as potent and selective inhibitors of neuropeptide Y Y5 receptor” (Bioorg Med Chem, 2009).

What was measured:
[1] = Drug level in anesthetized Sprague-Dawley rat plasma at 5 mg/kg, iv after 3 mins; assay type: ADME, organism-based; design: dose 5 mg/kg, route intravenous
In short: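 Male SD rats under inactin (100 mg/kg). Femoral artery catheter for pressure, femoral vein for dosing, left ventricular catheter via the carotid for LVP; LV dp/dt_max derived from LVP. Vehicle (60% propylene glycol/water, 1 mL/kg) given first, compound 45 min later. Values are % change from baseline at 3 min after 5 mg/kg iv, with blood drawn at 3 min; n = 2–3.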

[2] = system: Brain; test: Drug level in mdr1a expressing wild type CF1 mouse brain at 10 mg/kg, po after 2 hrs; assay type: ADME, organism-based; design: dose 10 mg/kg, route oral; conditions: in vivo
In short: (§1)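 CF-1 mice, mdr1a (−/−) and (+/+), dosed orally at 10 mg/kg; brain and plasma concentrations taken 2 h after dosing; mean of n = 3.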

[3] = Drug level in mdr1a expressing wild type CF1 mouse plasma at 10 mg/kg, po after 2 hrs; assay type: ADME, organism-based; design: dose 10 mg/kg, route oral; in short: as §1
[4] = AUC (0 to infinity) in Sprague-Dawley rat at 3 mg/kg, po; assay type: ADME, organism-based; design: time infinity, dose 3 mg/kg, route oral; conditions: plasma
In short: (§2)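 PK in rats (oral 3 mg/kg, iv 1 mg/kg) and rhesus monkeys (oral 1 mg/kg, iv 0.3 mg/kg); values are means of n = 3.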

[5] = system: Brain; test: Drug level in Sprague-Dawley rat brain at 10 mg/kg, po after 2 hrs; assay type: ADME, organism-based; design: dose 10 mg/kg, route oral; conditions: in vivo
In short: (§3)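 SD rats dosed orally at 10 mg/kg; brain (nmol/g) and plasma levels measured 2 h later.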

[6] = Volume of distribution at steady state in rhesus monkey at 1 mg/kg, po and 0.3 mg/kg, iv; assay type: ADME, organism-based, Macaca mulatta; conditions: in vivo, read-out: Vdss
In short: (§4)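 Pharmacokinetic parameters are the mean of n = 3 animals. Rats were dosed 1 mg/kg iv and 3 mg/kg po; rhesus monkeys 0.3 mg/kg iv and 1 mg/kg po.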

[7] = Cmax in rhesus monkey at 1 mg/kg, po and 0.3 mg/kg, iv; assay type: ADME, organism-based, Macaca mulatta; conditions: in vivo; in short: as §2
[8] = Drug level in Sprague-Dawley rat plasma at 10 mg/kg, po after 2 hrs; assay type: ADME, organism-based; design: dose 10 mg/kg, route oral; in short: as §3
[9] = system: Brain; test: Drug level in mdr1a deficient CF1 mouse brain at 10 mg/kg, po after 2 hrs; assay type: ADME, organism-based; design: dose 10 mg/kg, route oral; conditions: in vivo; in short: as §1
[10] = Drug level in mdr1a deficient CF1 mouse plasma at 10 mg/kg, po after 2 hrs; assay type: ADME, organism-based; design: dose 10 mg/kg, route oral; in short: as §1
[11] = Ratio of drug level in brain to plasma of Sprague-Dawley rat at 10 mg/kg, po after 2 hrs; assay type: ADME, organism-based; design: dose 10 mg/kg, route oral; conditions: read-out: BPR
In short: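 Sprague-Dawley rats were dosed orally at 10 mg/kg. Brain (nmol/g) and plasma concentrations were measured 2 h later, and the brain-to-plasma ratio was taken from these.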

[12] = Bioavailability in Sprague-Dawley rat at 3 mg/kg, po and 1 mg/kg, iv; assay type: ADME, organism-based; conditions: in vivo; in short: as §2
[13] = Volume of distribution at steady state in Sprague-Dawley rat at 3 mg/kg, po and 1 mg/kg, iv; assay type: ADME, organism-based; conditions: in vivo, read-out: Vdss; in short: as §4
[14] = Cmax in Sprague-Dawley rat at 3 mg/kg, po and 1 mg/kg, iv; assay type: ADME, organism-based; conditions: in vivo; in short: as §2
[15] = Drug level in anesthetized Beagle dog plasma at 5 mg/kg, iv infused over 10 mins measured immediately after end of dosing; assay type: ADME, organism-based, Canis lupus familiaris; design: dose 5 mg/kg, route intravenous
In short: (§5)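 Dogs were anesthetized and, after surgery, stabilized at least 1 h before baseline readings. Doses of 1, 2 and 5 mg/kg were infused iv over 10 min each (cumulative 1, 3, 8 mg/kg). QTc, MAP, LVSP, CO, HR and LV dp/dt_max were read at 0, 10 and 20 min as maximum % change from baseline. Plasma was sampled at the end of each dosing period; n = 3.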

[16] = Bioavailability in rhesus monkey at 1 mg/kg, po and 0.3 mg/kg, iv; assay type: ADME, organism-based, Macaca mulatta; conditions: in vivo
[17] = Ratio of drug level in brain to plasma in mdr1a deficient CF1 mouse at 10 mg/kg, po after 2 hrs; assay type: ADME, organism-based; design: dose 10 mg/kg, route oral; conditions: read-out: BPR
In short: (§6)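 P-gp-deficient mdr1a (−/−) and wild-type mdr1a (+/+) CF-1 mice were dosed orally at 10 mg/kg. Brain (nmol/g) and plasma levels were taken 2 h post-dose, n = 3. The ratio was calculated from the mean values.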

[18] = Ratio of drug level in brain to plasma in mdr1a expressing wild type CF1 mouse at 10 mg/kg, po after 2 hrs; assay type: ADME, organism-based; design: dose 10 mg/kg, route oral; conditions: read-out: BPR; in short: as §6
[19] = Drug level in anesthetized Beagle dog plasma at 2 mg/kg, iv infused over 10 mins measured immediately after end of dosing; assay type: ADME, organism-based, Canis lupus familiaris; design: dose 2 mg/kg, route intravenous; in short: as §5
[20] = Drug level in anesthetized Beagle dog plasma at 1 mg/kg, iv infused over 10 mins measured immediately after end of dosing; assay type: ADME, organism-based, Canis lupus familiaris; design: dose 1 mg/kg, route intravenous; in short: as §5
[21] = AUC (0 to infinity) in rhesus monkey at 1 mg/kg, po; assay type: ADME, organism-based, Macaca mulatta; design: time infinity, dose 1 mg/kg, route oral; conditions: plasma; in short: as §2

C[C@@H]1NC(c2cccc(O)n2)=NC1(c1ccc(F)cc1)c1ccc(F)cc1
concentration at 0.05 h [1]: 2.6 µM

C[C@@H]1NC(c2cc(C#N)ccn2)=N[C@@]1(c1ccc(F)cc1)c1ccc(F)nc1
concentration at 0.05 h [1]: 6.3 µM

C[C@@H]1NC(c2cccc(S(N)(=O)=O)c2)=N[C@@]1(c1ccc(F)cc1)c1ccc(F)nc1
concentration at 0.05 h [1]: 4.9 µM

C[C@@H]1NC(c2cnccn2)=N[C@@]1(c1ccc(F)cc1)c1ccc(F)nc1
concentration at 0.05 h [1]: 5.1 µM

C[C@@H]1NC(c2ccnc(C#N)c2)=N[C@@]1(c1ccc(F)cc1)c1ccc(F)nc1
concentration at 0.05 h [1]: 4.3 µM

C[C@@H]1NC(c2cccc(=O)[nH]2)=N[C@@]1(c1ccc(F)cc1)c1ccc(F)nc1
concentration at 0.05 h [1]: 5.3 µM

C[C@@H]1NC(c2ccc(=O)n(C(F)F)c2)=N[C@@]1(c1ccc(F)cc1)c1ccc(F)nc1
Drug uptake [2]: 4 nmol/g | concentration at 2 h [3]: 8.36 µM | AUC(0-inf) [4]: 4.8 µM·h | Drug uptake [5]: 0.91 nmol/g | Vd [6]: 3.8 L/kg | Cmax [7]: 0.64 µM | concentration at 2 h [8]: 2.2 µM | Drug uptake [9]: 14.8 nmol/g | concentration at 2 h [10]: 7.01 µM | Kp at 2 h [11]: 0.42 | bioavailability [12]: 92% | Vd [13]: 2.6 L/kg | Cmax [14]: 1.1 µM | concentration at 10 min [15]: 26.9 µM | bioavailability [16]: 92% | Kp at 2 h [17]: 2.05 | Kp at 2 h [18]: 0.48 | concentration at 10 min [19]: 14.3 µM | concentration at 10 min [20]: 7.7 µM | AUC(0-inf) [21]: 11 µM·h
